Experimental data published in publication PMC10984326 (Chemistry & biodiversity, 2023).

Legend:
[1] = tested on: A375 cells; assay: Flow cytometry analysis of cell cycle; assay type: cell-based, human; conditions: for Cell cycle arrest: 5 x IC50; for Sub-G1 DNA content relative to control: 72 h, 5 x IC50 (7b 17.5 μM, 7c 21.5 μM), vs 0.2% DMSO
[2] = tested on: A375 cells; assay: Wound-healing; assay type: cell-based, human; conditions: for Inhibition of migration of A375 cells: after 20, 48 and 54 h, 7b 3.5 μM, 7c 4.3 μM
[3] = tested on: Human primary dermal fibroblasts; assay: MTT cell viability assay, non-cancerous fibroblasts; assay type: cell-based; conditions: IC50 of cancer cells compared with IC50 of human fibroblasts
Outline: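 Primary dermal fibroblasts were grown in fibroblast basal medium with low-serum growth supplement at 37°C, 5% CO2. Cells were seeded at 2×10^3/well, and after 24 h were exposed for 72 h to test compound (DMSO solution, up to 10 μM) or 0.1% DMSO. MTT was added for 4 h and the formazan dissolved in DMSO, with absorbance at 540 nm. IC50 came from non-linear regression, and SI from comparing A375 and 35404 IC50s with fibroblast IC50.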

[4] = tested on: 35404 cells; assay: MTT cell viability assay, patient-derived melanoma metastasized to brain; assay type: cell-based, human; conditions: read-out: Antiproliferative activity (IC50, μM) 35404 cells, 72 h treatment, up to 10 μM, mean±SD (n=4), IN = inactive

IC50 [4] [µM] | SMILES | Cell cycle arrest ([1]; 24 h) | DNA fragmentation (sub-G1 DNA) ([1]; 24 h, 5 x IC50 (17.5 μM)) | Cell cycle arrest ([1]; 48 h and 72 h) | Sub-G1 DNA content relative to control [1] | Wound surface area ([2]; 4 h of treatment, 3.5 μM (IC50), 0 h = 100%, control 76%) [%] | Inhibition of migration of A375 cells [2] | SI (selectivity index) [3]
– | Cc1cc(C(=O)/C(=C\c2cccc(F)c2)c2cccc(F)c2)c(C(=O)N2CCCCC2)c(=O)[nH]1 [Compound 7b, (Z)-4-(2,3-bis(3-fluorophenyl)acryloyl)-6-methyl-3-(piperidine-1-carbonyl)pyridin-2(1H)-one] | transient G2 and/or M phase arrest | Statistically significant DNA fragmentation | substantial G1 arrest | statistically significant increases | 93 | statistically significant inhibition of migration | –
– | COc1ccc(/C=C(\C(=O)c2cc(C)[nH]c(=O)c2C(=O)N2CCCCC2)c2ccc(OC)c(C)c2)cc1C [Compound 7c, (Z)-4-(2,3-bis(4-methoxy-3-methylphenyl)acryloyl)-6-methyl-3-(piperidine-1-carbonyl)pyridin-2(1H)-one] | – | – | substantial G1 arrest | statistically significant increases | – | statistically significant inhibition of migration | >2
0.4 ± 0.2 | Cc1cc(C(=O)/C(=C\c2ccc(C)c(Cl)c2)c2ccc(C)c(Cl)c2)c(C(=O)N2CCCCC2)c(=O)[nH]1 [Compound 7g, (Z)-4-(2,3-bis(3-chloro-4-methylphenyl)acryloyl)-6-methyl-3-(piperidine-1-carbonyl)pyridin-2(1H)-one] | – | – | – | – | – | – | >20
